From ChEMBL document CHEMBL5252669, “Semisynthetic blasticidin S ester derivatives show enhanced antibiotic activity” (RSC Med Chem, 2023)
Values after ≈ are worked out from the molar mass of the structure shown. Active and inactive are the calls of the source. No cut-off for these calls is given here.

Experiments:
[1] = Cytotoxicity against human MRC5 cells incubated for 24 hrs by MTS assay; type: toxicity, cell-based
How it was run: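 MRC-5 lung fibroblasts seeded 5000 per well; medium replaced with compound 16–192 μg mL−1 or matching 1:1 methanol:water vehicle; 24 h, then MTS 3–4 h; absorbance 490 nm; viability relative to untreated cells, normalized to vehicle; CC50 from two independent assays in duplicate, mean ± SD.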

Staphylococcus aureus [2] = assay: Antibacterial activity against NorA deleted Staphylococcus aureus incubated for 16 hrs by broth microdilution method; type: functional, organism-based; conditions: for IC50: 16 h; for MIC: time 16 hrs
How it was run: (§1)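 Cation-adjusted Mueller-Hinton broth microdilution. Overnight cultures from single colonies were diluted to OD600 0.004. Final compound range was 256–2 μg mL−1 in 1:1 methanol/water vehicle, with doxycycline and vehicle controls. Plates were incubated 16 h at 37 °C. OD600 was normalized to controls, and MIC was the lowest concentration inhibiting >90% growth. Two biological replicates in duplicate; reported as a range.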

Staphylococcus aureus [3] = assay: Antibacterial activity against wild type Staphylococcus aureus 8810 incubated for 16 hrs by broth microdilution method; type: functional, organism-based; conditions: for IC50: Staphylococcus aureus, 8810, 16 h; for MIC: Staphylococcus aureus, 8810, time 16 hrs; how it was run: as §1
Staphylococcus aureus [4] = assay: Antibacterial activity against methicillin resistant Staphylococcus aureus ATCC 43300 incubated for 16 hrs by broth microdilution method; type: functional, organism-based; conditions: for IC50: ATCC 43300, 16 h; for MIC: ATCC 43300, time 16 hrs; how it was run: as §1
Klebsiella pneumoniae = assay: Antibacterial activity against Klebsiella pneumoniae ATCC 29665 incubated for 16 hrs by broth microdilution method; type: functional, organism-based; conditions: for IC50: ATCC 29665, 16 h; for MIC: ATCC 29665, time 16 hrs
Pseudomonas aeruginosa = assay: Antibacterial activity against MexAB-OprM deleted Pseudomonas aeruginosa incubated for 16 hrs by broth microdilution method; type: functional, organism-based; conditions: for IC50: 16 h; for MIC: time 16 hrs
Acinetobacter baumannii = assay: Antibacterial activity against Acinetobacter baumannii ATCC 17978 incubated for 16 hrs by broth microdilution method; type: functional, organism-based; conditions: for IC50: ATCC 17978, 16 h; for MIC: ATCC 17978, time 16 hrs
Candida albicans [5] = assay: Antifungal activity against Candida albicans incubated for 16 hrs by broth microdilution method; type: functional
Saccharomyces cerevisiae = assay: Antifungal activity against Saccharomyces cerevisiae incubated for 16 hrs by broth microdilution method; type: functional
[6] = Selectivity index, ratio of CC50 for human MRC5 cells to IC50 for NorA deleted Staphylococcus aureus; type: toxicity; conditions: read-out: Ratio CC50/IC50
[7] = Selectivity index, ratio of CC50 for human MRC5 cells to IC50 for Staphylococcus aureus; type: toxicity; conditions: read-out: Ratio CC50/IC50
[8] = Selectivity index, ratio of CC50 for human MRC5 cells to IC50 for methicillin resistant Staphylococcus aureus; type: toxicity; conditions: read-out: Ratio CC50/IC50
[9] = Selectivity index, ratio of CC50 for human MRC5 cells to IC50 for Enterococcus faecalis ATCC 29212; type: toxicity; conditions: read-out: Ratio CC50/IC50
[10] = Selectivity index, ratio of CC50 for human MRC5 cells to IC50 for vancomycin-resistant Enterococcus; type: toxicity; conditions: read-out: Ratio CC50/IC50
[11] = Selectivity index, ratio of CC50 for human MRC5 cells to IC50 for Klebsiella pneumoniae ATCC 29665; type: toxicity; conditions: read-out: Ratio CC50/IC50
[12] = Selectivity index, ratio of CC50 for human MRC5 cells to IC50 for MexAB-OprM deleted Pseudomonas aeruginosa; type: toxicity; conditions: read-out: Ratio CC50/IC50
[13] = Selectivity index, ratio of CC50 for human MRC5 cells to IC50 for Acinetobacter baumannii ATCC 17978; type: toxicity; conditions: read-out: Ratio CC50/IC50
Enterococcus faecalis [14] = assay: Antibacterial activity against Enterococcus faecalis ATCC 29212 incubated for 20 hrs by broth microdilution method; conditions: ATCC 29212, 20 h
Enterococcus [15] = assay: Antibacterial activity against vancomycin-resistant Enterococcus incubated for 20 hrs by broth microdilution method
Candida albicans [16] = assay: Antifungal activity against Candida albicans assessed as zone of inhibition incubated for 18 hrs by spot on lawn assay; type: functional, organism-based
How it was run: (§2)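 Overnight LB cultures diluted to OD600 0.01 in 0.7% LB top agar, overlaid on 1.5% LB agar; 5 mg mL−1 aqueous compound spotted at 35, 25, 10 and 5 μg with 1:1 water/methanol vehicle spot; 37 °C, 18 h; inhibition zone diameter measured by ruler.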

Enterococcus [17] = assay: Antibacterial activity against vancomycin-resistant Enterococcus assessed as zone of inhibition incubated for 18 hrs by spot on lawn assay; type: functional, organism-based
How it was run: (§3)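 Spot-on-lawn assay. Plates of 1.5% agar in LB were overlaid with 0.7% LB agar seeded with overnight culture at 0.01 OD600. Aqueous 5 mg mL−1 solutions were spotted at 35, 25, 10 and 5 μg, with a 1:1 water/methanol vehicle spot. After 18 h at 37 °C, inhibition zone diameters were measured with a ruler.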

Enterococcus faecalis [18] = assay: Antibacterial activity against Enterococcus faecalis ATCC 29212 assessed as zone of inhibition incubated for 18 hrs by spot on lawn assay; type: functional, organism-based; how it was run: as §2
Staphylococcus aureus [19] = assay: Antibacterial activity against methicillin resistant Staphylococcus aureus assessed as zone of inhibition incubated for 18 hrs by spot on lawn assay; type: functional, organism-based; how it was run: as §3
Staphylococcus aureus [20] = assay: Antibacterial activity against NorA deleted Staphylococcus aureus assessed as zone of inhibition incubated for 18 hrs by spot on lawn assay; type: functional, organism-based; how it was run: as §2
Staphylococcus aureus [21] = assay: Antibacterial activity against Staphylococcus aureus assessed as zone of inhibition incubated for 18 hrs by spot on lawn assay; type: functional, organism-based; how it was run: as §2

SMILES	CC50 at 24 h [1]	IC50 (Staphylococcus aureus [2])	MIC (Staphylococcus aureus [2])	IC50 (Staphylococcus aureus [3])	MIC (Staphylococcus aureus [3])	IC50 (Staphylococcus aureus [4])	MIC (Staphylococcus aureus [4])	IC50 (Klebsiella pneumoniae)	MIC (Klebsiella pneumoniae)	IC50 (Pseudomonas aeruginosa)	MIC (Pseudomonas aeruginosa)	IC50 (Acinetobacter baumannii)	MIC (Acinetobacter baumannii)	MIC (Candida albicans [5])	MIC (Saccharomyces cerevisiae)	selectivity ratio [6]	selectivity ratio [7]	selectivity ratio [8]	selectivity ratio [9]	selectivity ratio [10]	further results
CCCCCCOC(=O)[C@H]1O[C@@H](n2ccc(N)nc2=O)C=C[C@@H]1NC(=O)C[C@@H](N)CCN(C)C(=N)N	18.4 µg/mL (≈ 36.3 µM)	18 µg/mL (≈ 35.5 µM)	32 µg/mL (≈ 63.2 µM)	27.1 µg/mL (≈ 53.5 µM)	64 µg/mL (≈ 126 µM)	43.2 µg/mL (≈ 85.3 µM)	128 µg/mL (≈ 253 µM)	67.1 µg/mL (≈ 132 µM)	128 µg/mL (≈ 253 µM)	77.2 µg/mL (≈ 152 µM)	> 128 µg/mL	52.4 µg/mL (≈ 103 µM)	128 µg/mL (≈ 253 µM)	> 32 µg/mL	16 µg/mL (≈ 31.6 µM)	1	0.7	0.4	1.6	0.1	selectivity ratio [11]: 0.3; selectivity ratio [12]: 0.2; selectivity ratio [13]: 0.3; IC50 (Enterococcus faecalis [14]): 11.4 µg/mL (≈ 22.5 µM); MIC (Enterococcus faecalis [14]): 16 µg/mL (≈ 31.6 µM); IC50 (Enterococcus [15]): 140 µg/mL (≈ 276 µM); MIC (Enterococcus [15]): 256 µg/mL (≈ 505 µM)
C#CCCCOC(=O)[C@H]1O[C@@H](n2ccc(N)nc2=O)C=C[C@@H]1NC(=O)C[C@@H](N)CCN(C)C(=N)N	50.4 µg/mL (≈ 103 µM)	36 µg/mL (≈ 73.7 µM)	64 µg/mL (≈ 131 µM)	19.3 µg/mL (≈ 39.5 µM)	64 µg/mL (≈ 131 µM)	29.2 µg/mL (≈ 59.8 µM)	64 µg/mL (≈ 131 µM)	92.3 µg/mL (≈ 189 µM)	> 128 µg/mL	74.3 µg/mL (≈ 152 µM)	> 128 µg/mL	61.5 µg/mL (≈ 126 µM)	> 128 µg/mL	> 128 µg/mL	64 µg/mL (≈ 131 µM)	1.4	2.6	1.7	4.1	0.7	Activity (Candida albicans [16]): inactive; Activity (Enterococcus [17]): Active; Activity (Enterococcus faecalis [18]): Active; Activity (Staphylococcus aureus [19]): Active; Activity (Staphylococcus aureus [20]): Active; Activity (Staphylococcus aureus [21]): Active; selectivity ratio [11]: 0.5; selectivity ratio [12]: 0.7; selectivity ratio [13]: 0.8; IC50 (Enterococcus faecalis [14]): 12.2 µg/mL (≈ 25 µM); MIC (Enterococcus faecalis [14]): 32 µg/mL (≈ 65.5 µM); IC50 (Enterococcus [15]): 72.1 µg/mL (≈ 148 µM); MIC (Enterococcus [15]): 128 µg/mL (≈ 262 µM)
CCOC(=O)[C@H]1O[C@@H](n2ccc(N)nc2=O)C=C[C@@H]1NC(=O)C[C@@H](N)CCN(C)C(=N)N.Cl.Cl.Cl	8.9 µg/mL	20 µg/mL	32 µg/mL	11.6 µg/mL	32 µg/mL	17 µg/mL	32 µg/mL	73.9 µg/mL	> 128 µg/mL	67 µg/mL	> 128 µg/mL	30.4 µg/mL	64 µg/mL	> 256 µg/mL	32 µg/mL	0.4	0.8	0.5	0.9	0.3	Activity (Candida albicans [16]): inactive; Activity (Enterococcus [17]): Active; Activity (Enterococcus faecalis [18]): Active; Activity (Staphylococcus aureus [19]): Active; Activity (Staphylococcus aureus [20]): Active; Activity (Staphylococcus aureus [21]): Active; selectivity ratio [11]: 0.1; selectivity ratio [12]: 0.1; selectivity ratio [13]: 0.3; IC50 (Enterococcus faecalis [14]): 9.9 µg/mL; MIC (Enterococcus faecalis [14]): 16 µg/mL; IC50 (Enterococcus [15]): 34.4 µg/mL; MIC (Enterococcus [15]): 64 µg/mL
CN(CC[C@H](N)CC(=O)N[C@H]1C=C[C@H](n2ccc(N)nc2=O)O[C@@H]1C(=O)O)C(=N)N.Cl	16.1 µg/mL	> 256 µg/mL	> 256 µg/mL	77 µg/mL	128 µg/mL	79.7 µg/mL	128 µg/mL	74.8 µg/mL	128 µg/mL	73 µg/mL	128 µg/mL	70.4 µg/mL	128 µg/mL	64 µg/mL	16 µg/mL	< 0.1	0.2	0.2	0.3	< 0.1	Activity (Candida albicans [16]): Active; selectivity ratio [11]: 0.2; selectivity ratio [12]: 0.2; selectivity ratio [13]: 0.2; IC50 (Enterococcus faecalis [14]): 52.5 µg/mL; MIC (Enterococcus faecalis [14]): 128 µg/mL; IC50 (Enterococcus [15]): > 256 µg/mL; MIC (Enterococcus [15]): > 256 µg/mL
CN(CC[C@H](N)CC(=O)N[C@H]1C=C[C@H](n2ccc(N)nc2=O)O[C@@H]1C(=O)OCc1ccccc1)C(=N)N	17.4 µg/mL (≈ 33.9 µM)	46.6 µg/mL (≈ 90.9 µM)	128 µg/mL (≈ 250 µM)	33 µg/mL (≈ 64.4 µM)	128 µg/mL (≈ 250 µM)	23.3 µg/mL (≈ 45.5 µM)	32 µg/mL (≈ 62.4 µM)	58.8 µg/mL (≈ 115 µM)	> 128 µg/mL	89.3 µg/mL (≈ 174 µM)	> 128 µg/mL	85.1 µg/mL (≈ 166 µM)	> 128 µg/mL	> 128 µg/mL	128 µg/mL (≈ 250 µM)	0.4	0.5	0.7	1.2	< 0.3	selectivity ratio [11]: 0.3; selectivity ratio [12]: 0.2; selectivity ratio [13]: 0.2; IC50 (Enterococcus faecalis [14]): 14.6 µg/mL (≈ 28.5 µM); MIC (Enterococcus faecalis [14]): 16 µg/mL (≈ 31.2 µM); IC50 (Enterococcus [15]): > 64 µg/mL; MIC (Enterococcus [15]): 128 µg/mL (≈ 250 µM)
